Results on 13 compounds are retold here after ChEMBL document CHEMBL2311361, “Diminutive effect on T and B-cell proliferation of non-cytotoxic α-santonin derived 1,2,3-triazoles: a report” (Eur J Med Chem, 2013).

The structures appear in SMILES notation.

A short description of data set [1]: Cytotoxicity against in Balb/c mouse B cells at 10^-6 M after 48 hrs by MTT assay. It is filed as cell-based. Particulars: 1 µM. The essentials:
(§1)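 Spleens taken aseptically from Balb/c mice (18–22 g). Single-cell suspension made in incomplete RPMI, RBCs lysed with Tris-ammonium chloride, cells washed, resuspended in complete RPMI and checked for viability by trypan blue. Cells seeded at 1 × 10⁶ cells/mL. Compounds in DMSO tested at 1×10⁻⁴, 1×10⁻⁵ and 1×10⁻⁶ M, 48 h, 37 °C, 5% CO₂.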
For orientation: Tetrazolium dyes change colour on reduction, which living cells bring about.

A short description of data set [2]: Cytotoxicity against in Balb/c mouse B cells at 10^-4 M after 48 hrs by MTT assay. It is filed as cell-based. Particulars: 100 µM. The method in brief:
as §1

Data set [3] is described as follows: Immunosuppressive activity in Balb/c mouse B cells assessed as inhibition of LPS-induced cell proliferation at 10^-6 M after 48 hrs by MTT assay. It is filed as functional. The essentials: as §1
The nature of data set [4]: Immunosuppressive activity in Balb/c mouse T cells assessed as inhibition of concanavalin A-induced cell proliferation at 10^-6 M after 48 hrs by MTT assay. It is filed as functional. Particulars: for inhibition at 1 µM: Mus musculus, Balb/c, T-cell, 48 h. The method in brief:
as §1

The nature of data set [5]: Immunosuppressive activity in Balb/c mouse B cells assessed as inhibition of LPS-induced cell proliferation at 10^-5 M after 48 hrs by MTT assay. It counts as functional. The essentials: as §1
Data set [6] is described as follows: Cytotoxicity against in Balb/c mouse T cells at 10^-4 M after 48 hrs by MTT assay. It counts as cell-based. Particulars: t-cell, 100 µM. The method in brief:
as §1

A short description of data set [7]: Immunosuppressive activity in Balb/c mouse T cells assessed as inhibition of concanavalin A-induced cell proliferation at 10^-4 M after 48 hrs by MTT assay. It is filed as functional. The method in brief:
as §1

A short description of data set [8]: Immunosuppressive activity in Balb/c mouse B cells assessed as inhibition of LPS-induced cell proliferation at 10^-4 M after 48 hrs by MTT assay. It counts as functional. The method in brief: as §1
The nature of data set [9]: Cytotoxicity against in Balb/c mouse B cells at 10^-5 M after 48 hrs by MTT assay. It is filed as cell-based. Particulars: 10 µM. The essentials:
as §1

A short description of data set [10]: Immunosuppressive activity in Balb/c mouse T cells assessed as inhibition of concanavalin A-induced cell proliferation at 10^-5 M after 48 hrs by MTT assay. It is filed as functional. The essentials:
as §1

Data set [11] is described as follows: Cytotoxicity against in Balb/c mouse T cells at 10^-6 M after 48 hrs by MTT assay. It counts as cell-based. Particulars: t-cell, 1 µM. The essentials: as §1
The nature of data set [12]: Cytotoxicity against in Balb/c mouse T cells at 10^-5 M after 48 hrs by MTT assay. It counts as cell-based. Particulars: t-cell, 10 µM. The essentials:
as §1

A short description of data set [13]: Immunostimulant activity in Balb/c mouse T cells assessed as inhibition of concanavalin A-induced cell proliferation at 10^-4 M after 48 hrs by MTT assay. It counts as functional. Particulars: for inhibition at 100 µM: Mus musculus, Balb/c, T-cell, 48 h. The essentials:
as §1

The nature of data set [14]: Immunostimulant activity in Balb/c mouse T cells assessed as inhibition of concanavalin A-induced cell proliferation at 10^-5 M after 48 hrs by MTT assay. It counts as functional. The method in brief:
as §1

Data set [15] can be described thus: Immunostimulant activity in Balb/c mouse B cells assessed as inhibition of LPS-induced cell proliferation at 10^-6 M after 48 hrs by MTT assay. It is filed as functional. The essentials:
as §1

Consider `Cc1ccc(I)cc1-n1nncc1COc1cc(C)c2c(c1C)[C@@H]1OC(=O)[C@@H](C)[C@@H]1CC2`, for which the Activity result in data set [1], in [2], in data set [6], in data set [9], in data set [11] and in data set [12] was “Non-toxic” each time. Moreover, the inhibition at 1 µM in data set [3] was 34.7%; in data set [4], 15.8%. In addition, the inhibition at 10 µM amounted to 14.7% in data set [5] and 20% in data set [10]. Further, the inhibition at 100 µM turned out to be 15.8% in data set [7] and 16.8% in data set [8].
Turning to `COc1cc(-n2nncc2COc2cc(C)c3c(c2C)[C@@H]2OC(=O)[C@@H](C)[C@@H]2CC3)cc(OC)c1OC`, the Activity entry in data set [1], in data set [2], in [6], in [9], in [11] and in data set [12] was “Non-toxic” in each case. The results for the inhibition at 1 µM in data set [3] and in data set [4] were 16.8% and 20%, respectively. In addition, the inhibition at 10 µM in data set [5] worked out at 26.3%; in data set [10], 14.7%. The figures for the inhibition at 100 µM in data set [7] and in data set [8] were 16.8% and 14.7%, respectively.
Consider `Cc1cc(OCc2cnnn2-c2cccc(Br)c2COc2cccc(Br)c2)c(C)c2c1CC[C@H]1[C@H](C)C(=O)O[C@@H]21`, for which the Activity result in data set [1] was “Toxic”; in data set [2], “Non-toxic”; in data set [6] it was “Non-toxic”; in [9] it was “Non-toxic”; in [11] it was “Toxic”; in [12], “Non-toxic”. Also, the inhibition at 1 µM was 24.2% in data set [3] and 14.2% in data set [4]. Moreover, the inhibition at 100 µM in data set [13] was 2.5%; in data set [8], 17.5%. Further, the inhibition at 10 µM in data set [5] came to 16.7%.
On to `Cc1cc(OCc2cnnn2-c2cccc(O)c2)c(C)c2c1CC[C@H]1[C@H](C)C(=O)O[C@@H]21`, for which the Activity entry was “Toxic” in [1]; “Non-toxic” in data set [2]; “Non-toxic” in data set [6]; “Non-toxic” in data set [9]; “Toxic” in [11]; “Non-toxic” in [12]. Besides, the inhibition at 1 µM in data set [3] is 19.2%; in data set [4], 5.83%. Also, the results for the inhibition at 10 µM in data set [14] and in data set [5] were 22.5% and 7.5%, respectively. In addition, the inhibition at 100 µM came to 10% in data set [7] and 9.16% in [8].
`COc1ccc2cc(-n3nncc3COc3cc(C)c4c(c3C)[C@@H]3OC(=O)[C@@H](C)[C@@H]3CC4)ccc2c1`: the Activity result in data set [1], in [2], in data set [6], in data set [9], in data set [11] and in data set [12] was “Non-toxic” throughout. Also, the results for the inhibition at 1 µM in data set [3] and in data set [4] were 25.6% and 93.9%, respectively. Besides, the figures for the inhibition at 10 µM in data set [5] and in data set [10] were 94% and 95.1%, respectively. Further, the inhibition at 100 µM is 93.9% in data set [7] and 28.2% in data set [8].
For the compound `Cc1cc(OCc2cnnn2-c2ccc(C=O)cc2)c(C)c2c1CC[C@H]1[C@H](C)C(=O)O[C@@H]21`, the Activity entry in data set [1], in data set [2], in data set [6], in [9], in data set [11] and in [12] was “Non-toxic” throughout. Moreover, the inhibition at 1 µM in data set [3] came out at 24.2%; in data set [4], 5.83%. In addition, the inhibition at 10 µM in [5] worked out at 22.5%; in [10] it was 6.66%. For the same compound, the inhibition at 100 µM was found to be 20.8% in [7] and 35% in data set [8].
Take `CC1=C2[C@H]3OC(=O)[C@@H](C)[C@@H]3CC[C@@]2(C)C=CC1=O` [SANTONIN]: the Activity entry in data set [1], in data set [2], in data set [6], in data set [9], in [11] and in data set [12] was “Non-toxic” in each case. The inhibition at 1 µM is 23.1% in data set [3] and -40.2% in data set [4]. For the same compound, the figures for the inhibition at 10 µM in [14] and in data set [5] were 3.65% and 25.6%, respectively. In addition, the inhibition at 100 µM in data set [7] was -6.09%; in data set [8], -36.8%.
Take `Cc1cc(OCc2cnnn2-c2cccc(C(N)=O)c2)c(C)c2c1CC[C@H]1[C@H](C)C(=O)O[C@@H]21`: the Activity entry in [1], in [2], in [6], in data set [9], in data set [11] and in data set [12] was “Non-toxic” in each case. Besides, the inhibition at 1 µM turned out to be 44.2% in data set [3] and 28.4% in [4]. The inhibition at 10 µM came out at 36.8% in [5] and 29.5% in [10]. The inhibition at 100 µM worked out at 6.31% in data set [7] and 8.42% in data set [8].
Regarding `Cc1cc(OCc2cnnn2-c2ccc3c(c2)OCO3)c(C)c2c1CC[C@H]1[C@H](C)C(=O)O[C@@H]21`, the Activity entry in [1], in data set [2], in data set [6], in [9], in data set [11] and in data set [12] was “Non-toxic” each time. For the same compound, the values for the inhibition at 1 µM in data set [3] and in data set [4] were 14.7% and 29.5%, respectively. In addition, the values for the inhibition at 10 µM in [5] and in [10] were 50.5% and 45.3%, respectively. Further, the values for the inhibition at 100 µM in [7] and in data set [8] were 29.5% and 32.6%, respectively.
In the case of `Cc1cc(OCc2cnnn2-c2c(Br)ccc(I)c2F)c(C)c2c1CC[C@H]1[C@H](C)C(=O)O[C@@H]21`, the Activity result in data set [1], in data set [2], in [6], in data set [9], in data set [11] and in [12] was “Non-toxic” in each case. Moreover, in [3], the inhibition at 1 µM was 8.57%. Besides, the inhibition at 10 µM in data set [5] amounted to 50%. Also, in data set [8], the inhibition at 100 µM turned out to be 11.4%.
With `Cc1cc(OCc2cnnn2-c2cccc(I)c2)c(C)c2c1CC[C@H]1[C@H](C)C(=O)O[C@@H]21`, the Activity entry in data set [1], in [2], in [6], in data set [9], in data set [11] and in [12] was “Non-toxic” throughout. Further, the inhibition at 1 µM in data set [3] and in data set [4] was 15.8% in each case. For the same compound, the inhibition at 10 µM in [5] and in data set [10] was 20% throughout. Moreover, the inhibition at 100 µM in data set [7] amounted to 3.15%; in data set [8] it was 15.8%.
For `Cc1cc(OCc2cnnn2-c2cc(F)ccc2I)c(C)c2c1CC[C@H]1[C@H](C)C(=O)O[C@@H]21`, the Activity result in data set [1] is reported as “Toxic”; in data set [2], “Toxic”; in data set [6], “Toxic”; in [9], “Non-toxic”; in data set [11], “Toxic”; in data set [12], “Non-toxic”. The inhibition at 1 µM in data set [3] came out at 20.8%; in data set [4], 21.4%. Also, the values for the inhibition at 10 µM in data set [14], in [5] and in data set [10] were 10.8%, 24.2% and 31.4%, respectively. Moreover, the entries for the “inhibition (INH)” value in data set [4] and in data set [13] were 17.5% and 19.16%, respectively. The inhibition at 100 µM in data set [13] was 19.2%; in data set [8], 14.2%.
With `Cc1cc(OCc2cnnn2-c2ccccc2C(F)(F)F)c(C)c2c1CC[C@H]1[C@H](C)C(=O)O[C@@H]21`, the Activity entry in data set [1], in data set [2], in data set [6], in [9], in data set [11] and in data set [12] was “Non-toxic” throughout. The inhibition at 1 µM in data set [4] was 7.14%; in data set [15], 62.9%. The inhibition at 10 µM in data set [5] is 31.4%; in data set [10], 30%. Further, the inhibition at 100 µM in data set [7] was found to be 22.9%; in data set [8], 11.4%.

What is called inhibition is the change of the read-out against control, counted positive when it falls.
